These results are taken from ChEMBL document CHEMBL1155319, “Discovery of novel selective HER-2 sheddase inhibitors through optimization of P1 moiety” (Bioorg Med Chem Lett, 2009).

For series [1], the target named is T1, Disintegrin and metalloproteinase domain-containing protein 10 (Homo sapiens, UniProt O14672).
T1 sequence (O14672 whole entry): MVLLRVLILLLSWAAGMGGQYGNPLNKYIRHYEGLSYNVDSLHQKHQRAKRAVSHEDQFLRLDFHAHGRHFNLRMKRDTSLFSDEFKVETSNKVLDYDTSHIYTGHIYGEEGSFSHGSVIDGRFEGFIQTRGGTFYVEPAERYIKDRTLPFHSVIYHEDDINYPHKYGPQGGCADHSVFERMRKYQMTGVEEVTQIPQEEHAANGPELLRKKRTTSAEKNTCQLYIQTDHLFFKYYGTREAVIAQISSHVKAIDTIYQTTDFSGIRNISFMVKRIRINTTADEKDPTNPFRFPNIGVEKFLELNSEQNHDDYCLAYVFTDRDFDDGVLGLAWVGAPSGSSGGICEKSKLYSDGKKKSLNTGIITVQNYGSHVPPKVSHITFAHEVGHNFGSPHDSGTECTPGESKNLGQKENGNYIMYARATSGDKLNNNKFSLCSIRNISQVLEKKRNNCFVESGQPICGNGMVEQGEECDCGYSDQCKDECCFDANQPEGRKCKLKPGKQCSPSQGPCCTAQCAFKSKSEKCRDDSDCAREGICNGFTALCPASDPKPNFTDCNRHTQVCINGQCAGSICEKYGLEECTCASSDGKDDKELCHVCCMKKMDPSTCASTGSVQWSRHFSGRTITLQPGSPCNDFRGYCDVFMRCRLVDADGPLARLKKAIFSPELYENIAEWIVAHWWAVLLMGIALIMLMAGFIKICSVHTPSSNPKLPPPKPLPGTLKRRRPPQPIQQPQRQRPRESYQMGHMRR
Kind of series: Inhibition of ADAM-10.

Series [2] has as its target Matrix metalloproteinase-9 (Homo sapiens, UniProt P14780). Kind of series: Inhibition of MMP-9.
In a further series the target is T2, Interstitial collagenase (Homo sapiens, UniProt P03956).
T2 sequence (P03956 whole entry): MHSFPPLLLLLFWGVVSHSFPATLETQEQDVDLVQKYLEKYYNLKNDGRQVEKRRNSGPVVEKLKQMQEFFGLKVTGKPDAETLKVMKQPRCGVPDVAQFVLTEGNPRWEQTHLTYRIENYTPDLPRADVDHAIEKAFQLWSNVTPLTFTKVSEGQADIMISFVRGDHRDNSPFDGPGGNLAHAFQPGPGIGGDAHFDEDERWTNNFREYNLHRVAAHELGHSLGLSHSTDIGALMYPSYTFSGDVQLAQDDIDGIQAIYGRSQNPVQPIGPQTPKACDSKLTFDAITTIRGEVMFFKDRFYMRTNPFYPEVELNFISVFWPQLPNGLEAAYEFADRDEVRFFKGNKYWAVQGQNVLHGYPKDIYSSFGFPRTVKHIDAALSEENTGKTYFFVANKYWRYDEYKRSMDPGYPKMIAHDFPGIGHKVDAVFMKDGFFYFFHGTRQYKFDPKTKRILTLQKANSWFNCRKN
Kind of series: Inhibition of MMP-1.

Series [3] concerns the target 72 kDa type IV collagenase (Homo sapiens, UniProt P08253). Kind of series: Inhibition of MMP-2.
For another series, the target named is Stromelysin-1 (Homo sapiens, UniProt P08254). Kind of series: Inhibition of MMP-3.
Stromelysin-1, sequence (P08254 whole entry): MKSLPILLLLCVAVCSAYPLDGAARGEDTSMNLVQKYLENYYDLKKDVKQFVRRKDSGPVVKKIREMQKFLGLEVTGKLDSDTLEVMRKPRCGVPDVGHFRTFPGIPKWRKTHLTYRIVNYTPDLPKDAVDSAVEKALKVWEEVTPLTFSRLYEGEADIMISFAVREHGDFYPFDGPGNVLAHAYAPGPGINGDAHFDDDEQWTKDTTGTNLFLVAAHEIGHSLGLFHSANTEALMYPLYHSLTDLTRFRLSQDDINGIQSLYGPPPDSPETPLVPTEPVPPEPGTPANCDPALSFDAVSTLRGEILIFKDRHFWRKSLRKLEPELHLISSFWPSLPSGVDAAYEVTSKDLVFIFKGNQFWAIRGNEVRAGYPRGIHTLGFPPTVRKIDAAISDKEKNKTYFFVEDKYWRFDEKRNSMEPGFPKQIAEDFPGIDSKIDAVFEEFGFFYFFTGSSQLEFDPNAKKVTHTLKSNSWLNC
A short description of series [4]: Permeability across human Caco-2 cells. Format: ADME, cell-based. In general terms: Passage across Caco-2 layers is used to estimate intestinal permeability.
The nature of series [5]: Clearance in human microsome. Format: ADME. The conditions noted are these: microsomes. The method in brief: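 Clearance projected from incubation with human microsomes and expressed in L/h/kg.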
The nature of series [6]: Half life in mouse at 5 mg/kg, po. The series is classed as ADME, organism-based. Further details: dose 5 mg/kg, route oral. The conditions noted are these: in vivo. A digest of the protocol:
(§1)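 Oral dose of 5 mg/kg, given as a suspension.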

Another series has as its system Mus musculus. Kind of series: AUC in mouse at 5 mg/kg, po. The series is classed as ADME, organism-based, Plasma. Further details: dose 5 mg/kg, route oral. The conditions noted are these: in vivo. The method in brief:
as §1

pIC50: −log10 of the molar value. A value given as a limit tells only on which side of the number the result lay.

Broadly, the pIC50 is the IC50 on a negative log10 scale, so that one unit is a factor of ten. A lower pIC50 goes with a large IC50. A word on the Papp: it is the rate of passage across a membrane or cell layer, normalised by area and donor concentration. Higher therefore signals ready permeation. A word on the half-life: it is how long it takes for the measured level to halve.

Matrix metalloproteinase-9, sequence (P14780 whole entry): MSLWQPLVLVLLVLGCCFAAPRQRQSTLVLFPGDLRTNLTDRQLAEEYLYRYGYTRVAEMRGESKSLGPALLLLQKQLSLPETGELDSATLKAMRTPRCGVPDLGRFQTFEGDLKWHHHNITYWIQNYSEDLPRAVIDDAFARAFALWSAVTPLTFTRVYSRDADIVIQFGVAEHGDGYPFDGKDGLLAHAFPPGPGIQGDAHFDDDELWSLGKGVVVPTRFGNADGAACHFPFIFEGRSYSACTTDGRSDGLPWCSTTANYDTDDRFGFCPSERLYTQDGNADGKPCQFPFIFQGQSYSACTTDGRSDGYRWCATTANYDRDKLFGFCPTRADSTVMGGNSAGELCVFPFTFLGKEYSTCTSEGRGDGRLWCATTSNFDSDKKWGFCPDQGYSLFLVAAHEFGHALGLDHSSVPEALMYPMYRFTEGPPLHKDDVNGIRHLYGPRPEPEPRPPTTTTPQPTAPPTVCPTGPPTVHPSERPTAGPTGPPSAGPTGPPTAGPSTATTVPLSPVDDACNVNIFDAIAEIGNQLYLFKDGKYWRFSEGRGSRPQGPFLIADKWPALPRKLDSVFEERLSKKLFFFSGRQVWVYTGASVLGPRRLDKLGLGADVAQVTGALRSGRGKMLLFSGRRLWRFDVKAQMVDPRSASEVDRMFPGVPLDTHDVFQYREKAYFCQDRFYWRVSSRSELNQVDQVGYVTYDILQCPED
72 kDa type IV collagenase, sequence (P08253 whole entry): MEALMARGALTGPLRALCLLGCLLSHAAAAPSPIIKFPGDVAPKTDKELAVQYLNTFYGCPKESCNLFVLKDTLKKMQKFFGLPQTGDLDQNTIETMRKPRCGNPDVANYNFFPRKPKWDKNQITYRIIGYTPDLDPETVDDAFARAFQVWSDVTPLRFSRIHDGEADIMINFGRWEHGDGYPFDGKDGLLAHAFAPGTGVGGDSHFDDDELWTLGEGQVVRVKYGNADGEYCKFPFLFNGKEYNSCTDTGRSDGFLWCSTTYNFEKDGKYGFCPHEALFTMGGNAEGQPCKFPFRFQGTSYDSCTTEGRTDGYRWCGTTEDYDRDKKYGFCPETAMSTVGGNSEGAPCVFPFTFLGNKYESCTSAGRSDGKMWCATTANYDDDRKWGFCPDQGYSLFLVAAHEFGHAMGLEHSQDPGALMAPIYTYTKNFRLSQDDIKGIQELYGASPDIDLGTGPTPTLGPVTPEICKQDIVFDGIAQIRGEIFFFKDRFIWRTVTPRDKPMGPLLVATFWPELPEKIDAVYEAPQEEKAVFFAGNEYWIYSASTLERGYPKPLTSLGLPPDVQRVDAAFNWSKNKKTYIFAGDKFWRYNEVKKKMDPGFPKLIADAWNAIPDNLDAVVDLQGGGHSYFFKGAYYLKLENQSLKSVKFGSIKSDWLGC

As to `O=C(NO)[C@H]1CC(OC(=O)N2CCCC2)CN[C@@H]1C(=O)N1CC=C(c2ccccc2)CC1` (some centres undefined), the negative logarithm of the IC50 (pIC50) in series [1] was 8.05; in [2], 6.30; at Interstitial collagenase, below 5.30; in series [3], 6.99; on Stromelysin-1, below 5.30.

As to `CN(C(=O)c1ccccc1)C1CN[C@H](C(=O)N2CC=C(c3ccccc3)CC2)[C@@H](C(=O)NO)C1` (some centres undefined), the pIC50 in series [1] and in series [3] was 7.92 in each case.

Turning to `CN1C[C@@H](OC(=O)N2CCCCC2)C[C@H](C(=O)NO)[C@H]1C(=O)N1CCN(c2ccccc2)CC1`, the pIC50 is 8.02 in [1]; below 5.30 in series [2]; below 5.30 against Interstitial collagenase; 6.46 in series [3]; below 5.30 at Stromelysin-1. The same compound registered a Papp in [4] of 0.9 ×10⁻⁶ cm/s. The CL in series [5] came to 0.58 L/h/kg.

Take `O=C(NO)[C@H]1CC2(CC2)CN[C@@H]1C(=O)N1CC=C(c2ccccc2)CC1`: the pIC50 in series [3] is above 8.30.

Consider `CN1C[C@@H](OC(=O)N2CCC(F)(F)C2)C[C@H](C(=O)NO)[C@H]1C(=O)N1CCN(c2ccccc2)CC1`, for which the pIC50 in [1] was 6.90; in [3] it was below 5.70.

As for `O=C(NO)[C@H]1CC(CC(=O)N2CCCC2)CN[C@@H]1C(=O)N1CC[C@H](c2ccccc2)C1` (some centres undefined), the pIC50 in series [1] was 7.85; in [3], 6.44.

As for `COC(=O)N1C[C@@H](OC(=O)N2CCCC2)C[C@H](C(=O)NO)[C@H]1C(=O)N1CCN(c2ccccc2)CC1`, the negative-log IC50 (pIC50) in series [1] was 7.70; in [2], below 5.30; against Interstitial collagenase, below 5.30; in series [3], 6.21; against Stromelysin-1 it was below 5.30.

With `CN1C[C@@H](OC(=O)N2CCC2)C[C@H](C(=O)NO)[C@H]1C(=O)N1CCN(c2ccccc2)CC1`, the negative-log IC50 (pIC50) in [1] is 7.70; in series [2], below 5.30; at Interstitial collagenase, below 5.30; in series [3], 6.36; at Stromelysin-1 it was below 5.30.

Turning to `CN1C[C@@H](OC(=O)N2CCCCCC2)C[C@H](C(=O)NO)[C@H]1C(=O)N1CCN(c2ccccc2)CC1`, the negative-log IC50 (pIC50) is 7.46 in [1]; below 5.30 in series [2]; below 5.30 on Interstitial collagenase; 6.07 in series [3]; below 5.30 against Stromelysin-1.

As for `CC(C)C(=O)N(C)C1CN[C@H](C(=O)N2CC[C@H](c3ccccc3)C2)[C@@H](C(=O)NO)C1` (some centres undefined), the values for the pIC50 in series [1] and in series [3] were 6.86 and 6.30, respectively.

Consider `O=C(NO)[C@H]1CC(OC(=O)N2CCCC2)CN[C@@H]1C(=O)N1CC[C@H](c2ccccc2)C1` (some centres undefined), for which the pIC50 was 7.08 in series [1]; below 5.30 in series [2]; below 5.30 against Interstitial collagenase; below 5.70 in series [3]; below 5.30 at Stromelysin-1.

`NCCCCNC(=O)CC1CN[C@H](C(=O)N2CCC(c3ccccc3)C2)[C@@H](C(=O)NO)C1` (some centres undefined): the results for the pIC50 in series [1] and in series [3] were 6.79 and 5.78, respectively.

On to `CN1C[C@@H](OC(=O)N2CC=CC2)C[C@H](C(=O)NO)[C@H]1C(=O)N1CCN(c2ccccc2)CC1`, for which the pIC50 in series [1] was 7.52; in series [2], below 5.30; against Interstitial collagenase, below 5.30; in series [3] it was 6.24; on Stromelysin-1 it was below 5.30.

`CN1C[C@@H](OC(=O)N2CCCCCCC2)C[C@H](C(=O)NO)[C@H]1C(=O)N1CCN(c2ccccc2)CC1` had a half-life in [6] of 52.8 min. Further, the negative logarithm of the IC50 (pIC50) in [1] was 7.59; in series [2] it was below 5.30; against Interstitial collagenase, below 5.30; in series [3] it was 5.83; on Stromelysin-1, below 5.30. This compound also had an AUC with Mus musculus of 323 nM/L.hr.

In the case of `CN(C(=O)c1ccccc1)C1CN[C@H](C(=O)N2CC[C@H](c3ccccc3)C2)[C@@H](C(=O)NO)C1` (some centres undefined), the results for the negative-log IC50 (pIC50) in series [1] and in [3] were 7.08 and 6.68, respectively.

`CC(C)C(=O)N(C)C1CN[C@H](C(=O)N2CC=C(c3ccccc3)CC2)[C@@H](C(=O)NO)C1` (some centres undefined): the pIC50 was 7.64 in series [1] and 7.96 in series [3].

Consider `O=C(NO)[C@H]1C[C@@H](OC(=O)N2CCCC2)CN[C@@H]1C(=O)N1CC=C(c2ccccc2)CC1`, for which the results for the pIC50 in series [1] and in [3] were 7.11 and above 8.30, respectively.

With `CN1C[C@@H](OC(=O)N2CCCC2)C[C@H](C(=O)NO)[C@H]1C(=O)N1CCN(c2ccccc2)CC1`, the pIC50 is 7.74 in series [1]; below 5.30 in series [2]; below 5.30 against Interstitial collagenase; 6.33 in series [3]; below 5.30 against Stromelysin-1.

As to `O=C(NO)[C@H]1CC(CC(=O)N2CCCC2)CN[C@@H]1C(=O)N1CC=C(c2ccccc2)CC1` (some centres undefined), the negative logarithm of the IC50 (pIC50) is 7.77 in series [1] and above 8.30 in [3].

On to `CN(C)C(=O)O[C@H]1C[C@H](C(=O)NO)[C@@H](C(=O)N2CCN(c3ccccc3)CC2)N(C)C1`, for which the pIC50 in series [1] is 7.24; in series [2], below 5.30; against Interstitial collagenase, below 5.30; in series [3], 6.14; against Stromelysin-1 it was below 5.30.

On to `O=C(NO)[C@H]1C[C@H](OC(=O)N2CCCC2)CN[C@@H]1C(=O)N1CCC(c2ccccc2)CC1`, for which the negative logarithm of the IC50 (pIC50) in series [1] was 7.00; in series [2], below 5.30; against Interstitial collagenase, below 5.30; in [3], below 5.70; against Stromelysin-1 it was below 5.30.

Regarding `CC(C)OC(=O)N(C)C1CN[C@H](C(=O)N2CC=C(c3ccccc3)CC2)[C@@H](C(=O)NO)C1` (some centres undefined), the pIC50 in [1] is 7.96; in [3], above 8.30.

With `O=C(NO)[C@H]1CC(OC(=O)N2CCCC2)CN[C@@H]1C(=O)N1Cc2ccccc2C1` (some centres undefined), the pIC50 in series [1] was 6.73; in [2] it was below 5.30; at Interstitial collagenase, 5.60; in series [3], below 5.70; on Stromelysin-1, below 5.30.

For `O=C(NO)[C@H]1C[C@H](OC(=O)N2CCCC2)CN[C@@H]1C(=O)N1CC=C(c2ccccc2)C1`, the pIC50 in series [1] is 7.22; in series [2], below 5.30; against Interstitial collagenase, below 5.30; on Stromelysin-1 it was below 5.30.

On to `O=C(NO)[C@H]1C[C@H](OC(=O)N2CCCC2)CN[C@@H]1C(=O)N1CCN(c2ccccc2)CC1`, for which the pIC50 in series [1] was 7.96; in series [2], below 5.30; against Interstitial collagenase, below 5.30; in series [3], 6.63; at Stromelysin-1 it was below 5.30.
